Measurements published in PubChem BioAssay AID652000 (Sanford-Burnham Center for Chemical Genomics, 2013).
The campaign covered roughly 2,400 compounds. Fewer than 10 were called active. Only a sample is shown. Values without a mark were called inactive.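 Rule for the calls: active = activation of at least 50%; inactive = the rest.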

molecular target: G-protein coupled receptor 183 (Homo sapiens) (UniProt P32249); assay: EBI2 receptor activation without oxysterol – cell-based, single concentration, agonist mode, luminescence, counter-screen for EBI2 antagonist project, confirmation (AID 652000); conditions: EBI2-expressing cells, 60 min, at 5 µM, active compounds read high, 0% vehicle, 100% 7α,25-dihydroxycholesterol control
Sequence (P32249 whole entry, looked up): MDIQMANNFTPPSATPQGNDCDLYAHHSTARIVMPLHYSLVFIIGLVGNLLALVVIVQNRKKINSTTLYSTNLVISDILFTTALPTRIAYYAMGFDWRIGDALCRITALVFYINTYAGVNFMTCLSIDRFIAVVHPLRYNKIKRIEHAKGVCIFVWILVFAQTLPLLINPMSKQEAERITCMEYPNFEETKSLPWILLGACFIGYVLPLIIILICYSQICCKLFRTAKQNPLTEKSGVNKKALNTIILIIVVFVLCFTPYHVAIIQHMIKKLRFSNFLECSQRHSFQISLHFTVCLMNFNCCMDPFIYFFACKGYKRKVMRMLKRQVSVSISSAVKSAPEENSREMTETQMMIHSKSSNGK
How it was run: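 Test system: beta-arrestin reporter cell line; Amount: 1500 cells/well; Measured by: luminescence; Incubation: overnight seeding and 60-min compound at 37°C, 60-min detection at 25°C; Benchmarks: positive control with 7alpha,25-OHC.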

Compared with `COc1ccc(-n2c(Cc3cccn3C)nnc2SCC(=O)Nc2cc(C)cc(C)c2)cc1`, `Cc1ccc(-n2ncc3c(=O)n(-c4ccc(C)c(C)c4)c(-c4ccco4)nc32)cc1` is lower in activation: 0.66% for the first, -1.66% for the second.

Going from `COc1ccc([C@H]2CC(=O)C=C(/C=C/c3ccc(Cl)cc3)C2)cc1` to `N#Cc1ccc(C2=CC(=O)C[C@H](c3ccc(Cl)cc3)C2)cc1`, the activation rises from -0.43% to 1.84%.

First: COc1ccccc1CCNC(=O)C1CCN(C(=O)/C=C/c2ccccc2)CC1
Second: O=C(/C=C/c1cccc([N+](=O)[O-])c1)N1CCN(Cc2ccccc2)CC1
The activation of the first is higher: -0.16% for the first, -0.29% for the second.

First: COc1ccc(C(c2nnnn2C2CCCC2)N2CCN(C/C=C/c3ccccc3)CC2)cc1 (stereo not given)
Second: c1ccc(C(c2ccccc2)N2CCN(Cc3nnnn3C3CCCCC3)CC2)cc1
The activation of the first is lower: -0.25% for the first, 0.25% for the second.

First: CN1CCc2ccccc2C1Cc1ccccc1NC(=O)c1sc2ccccc2c1Cl (stereo not given)
Second: O=C(CSc1ccccc1)Nc1cc(Cl)ccc1Oc1ccccc1
The activation of the first is higher: -0.98% for the first, -1.48% for the second.

Compared with `O=C(Nc1ccc(S(=O)(=O)N2CCCCC2)cc1)C1CC(=O)N(c2ccc(F)cc2)C1` (stereo not given), `O=C(COc1ccc(Cl)cc1)N1CCN(S(=O)(=O)c2ccc(Cl)cc2)CC1` is higher in activation: 0.98% for the first, 1.62% for the second.

Compared with `O=C(c1cc(=O)c2ccccc2o1)N1CCN(c2ccccc2)CC1`, `COc1ccccc1N1CCN(C(=O)c2cc(-c3ccc(Br)cc3)on2)CC1` is lower in activation: 2.48% for the first, 1.43% for the second.

First: CCCC1CCC(=NNC(=S)NCCc2ccccc2)CC1 (stereo not given)
Second: O=C(NCCCc1ccccc1)C1CCC(=O)N(CCc2ccc(Cl)cc2)C1 (stereo not given)
The activation of the first is lower: -1.07% for the first, 1.57% for the second.

Going from `Cc1cccc(N=C2NC(=O)/C(=C/c3cn(C)c4ccccc34)S2)c1` to `Cc1cccc(-n2c(O)c(C=Nc3ccccc3N)c(=O)[nH]c2=O)c1`, the activation falls from -0.07% to -2.25%.

Compared with `COc1ccc(-c2cc(NC=O)c3ncc(-c4cccc(C(=O)N(C)C)c4)n3c2)c(OC)c1`, `COc1ccc(N(CC(=O)Nc2cc(OC)ccc2OC)S(=O)(=O)c2c(C)noc2C)cc1` is higher in activation: -1.02% for the first, 1.12% for the second.

Going from `Cc1ccc(CSCCNC(=O)CN(c2ccc(F)cc2)S(C)(=O)=O)cc1` to `Cc1ccc(S(=O)(=O)NCCNC(C)c2ccc(Br)cc2)cc1` (stereo not given), the activation rises from 0.84% to 0.98%.

Going from `CC(C)N(Cc1ccccc1)C(=S)Nc1ccc(OC(F)F)cc1` to `O=C(CCc1ccccc1)NNC(=O)COc1ccc(Cl)cc1`, the activation rises from 0.07% to 0.21%.

First: CC(C)Cc1ccc(-c2cc3nc(NCc4cccc(Cl)c4)ccn3n2)cc1
Second: O=C(NCc1ccc(Cl)cc1)c1cc(=O)nc2sc(-c3ccccc3)nn12
The activation of the first is lower: -1.2% for the first, -0.48% for the second.

Going from `CCOC(=O)N1CCN(C(=O)CSc2ccc(Cl)cc2)CC1` to `CCOC(=O)N1CCN(C(=O)COc2ccc(Br)cc2)CC1`, the activation falls from 2.07% to 1.84%.

Going from `Cc1ccc(SCC(=O)N2CCN(c3ccc(F)cc3)CC2)cc1` to `CCN1CCN(C(=O)CSc2ccc(C)cc2)CC1`, the activation falls from 4.12% to 0.02%.

Compared with `CC(=O)/C(=N\Nc1ccc(Cl)cc1Cl)Sc1cccc2cccnc12`, `Cc1cc(OCCOc2cccc3cccnc23)c(C)cc1Cl` is higher in activation: -1.34% for the first, 1.3% for the second.

Compared with `COc1ccc(OC)c(C(=O)c2coc3ccc(O)c(CN4CCOCC4)c23)c1`, `Cc1ccc(OCC(=O)N2CCN(S(=O)(=O)c3ccc(Cl)s3)CC2)cc1C` is higher in activation: 0.62% for the first, 1.84% for the second.

First: O=C(/C=C/c1cccc(C(F)(F)F)c1)N1CCN(c2ccccn2)CC1
Second: COc1ccc(OCC(=O)N2CCN(C(=O)c3cccs3)CC2)cc1
The activation of the first is lower: -0.93% for the first, 1.48% for the second.

Going from `Cc1cccc(OCC(O)CN2CCN(S(=O)(=O)c3ccc(C)cc3C)CC2)c1` (stereo not given) to `Cc1cccc(C)c1-n1nnnc1C(CCc1ccccc1)N1CCN(C/C=C/c2ccccc2)CC1` (stereo not given), the activation falls from -0.98% to -1.39%.

Compared with `COc1ccc(-c2cn(-c3ccc(OC)cc3)c(=S)[nH]2)cc1`, `COc1ccc(-c2nc(N)ncc2-c2ccc(Cl)cc2)c(O)c1` is lower in activation: 1.66% for the first, 1.03% for the second.

First: CCC(C)(C)NC(=O)c1cc([N+](=O)[O-])ccc1N1CCCCC1
Second: CCCCN=C1C([N+](=O)[O-])=CC=C2C1=NC1(CCCCC1)N2O
The activation of the first is lower: -1.43% for the first, -0.38% for the second.

First: O=C(NCCNc1ccc([N+](=O)[O-])cc1)c1cccc2c(Br)cccc12
Second: COc1cc(/C=C(\C#N)C(=O)Nc2ccc3ccccc3c2)c([N+](=O)[O-])cc1OC
The activation of the first is higher: 0.12% for the first, -0.75% for the second.

Going from `O=C(c1ccc(-n2cnnn2)cc1)N1CCN(C(c2ccccc2)c2ccccc2)CC1` to `CCC(c1nnc(SCC(=O)NNC(=O)c2ccccc2)n1Cc1ccccc1)N(C)C` (stereo not given), the activation falls from 1.53% to -1.34%.

Going from `COc1ccc(C(C(=O)NC2CCCCC2)N(C(=O)c2snc(C(N)=O)c2N)c2ccccc2OC)cc1` (stereo not given) to `COc1ccc(C(=O)/C=C/c2ccc(OC3CSC3)cc2)cc1`, the activation rises from 1.3% to 2.89%.

Going from `COc1ccc(/C=N/N=C/c2c[nH]c(=O)c(C#N)c2Nc2ccccc2)cc1` to `COc1ccc2cc(C3=CC(=O)C[C@H](c4ccc5c(c4)OCO5)C3)ccc2c1`, the activation rises from -1.52% to -1.39%.

Going from `O=c1[nH]c(CN2CCN(S(=O)(=O)c3ccc4c(c3)OCCO4)CC2)nc2sc3c(c12)CCCC3` to `COc1cccc(NC(=O)Cn2c3ccc(F)cc3c3nc4n(c(=O)c32)CCS4)c1`, the activation rises from -1.11% to 0.89%.

Compared with `CCOC(=O)C1CCN(C(=O)COc2cc(C)c(Br)c(C)c2)CC1`, `Cc1cc(C)c2c(=O)n3c(nc2c1)C(CC(C)C)NC(=O)c1cc2ccccc2cc1-3` (stereo not given) is lower in activation: 2.25% for the first, 0.75% for the second.

`CCCCC(=O)N(C)c1c(CC)nc2c(OCc3ccc(Cl)cc3Cl)cccn12` gave an activation of -1.02%.
